Measured values reported in ChEMBL document CHEMBL1128739, “Structure-activity relationships in the 8-amino-6,7,8,9-tetrahydro-3H-benz[e]indole ring system. 2. Effects of 8-amino nitrogen substitution on serotonin receptor binding and pharmacology” (J Med Chem, 1995).
Activity calls are given as the source filed them. The rule behind the calls is not given here.

Experiments:
[1] = molecular target: 5-hydroxytryptamine receptor 1D (Homo sapiens, UniProt P28221); assay: In vitro binding affinity against cloned mammalian 5-hydroxytryptamine 1D receptor alpha expressed in CHO cells, by using [3H]5-HT as radioligand; format: cell-based
Sequence of 5-hydroxytryptamine receptor 1D (P28221 whole entry): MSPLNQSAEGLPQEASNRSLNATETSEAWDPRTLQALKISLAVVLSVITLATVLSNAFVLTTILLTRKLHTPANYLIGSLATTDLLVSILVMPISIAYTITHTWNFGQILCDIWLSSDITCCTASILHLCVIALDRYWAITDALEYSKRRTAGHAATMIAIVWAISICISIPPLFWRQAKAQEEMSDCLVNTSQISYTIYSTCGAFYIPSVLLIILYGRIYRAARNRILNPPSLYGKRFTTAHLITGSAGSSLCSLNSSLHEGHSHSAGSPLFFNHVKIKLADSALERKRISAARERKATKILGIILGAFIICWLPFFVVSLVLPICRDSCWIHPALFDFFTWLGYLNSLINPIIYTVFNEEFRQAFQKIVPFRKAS
Summary of the method: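 Competition binding on CHO-cell membranes (20-60 μg protein) in 50 mM Tris, 5 mM MgCl2, 0.1% ascorbic acid, pH 7.4. Nonspecific binding defined with excess serotonin. 11 drug concentrations, each in duplicate. Incubated 1 h at room temperature, protected from light, then filtered and scintillation counted. IC50 taken from a one-site fit; Ki by Cheng-Prusoff.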

[2] = molecular target: T1, D(2) dopamine receptor (Rattus norvegicus, UniProt P61169); assay: In vitro binding affinity against cloned mammalian Dopamine receptor D2 expressed in CHO cells using [3H]U-86170 as radioligand; format: cell-based; settings: read-out: Ki
T1 sequence (P61169 whole entry): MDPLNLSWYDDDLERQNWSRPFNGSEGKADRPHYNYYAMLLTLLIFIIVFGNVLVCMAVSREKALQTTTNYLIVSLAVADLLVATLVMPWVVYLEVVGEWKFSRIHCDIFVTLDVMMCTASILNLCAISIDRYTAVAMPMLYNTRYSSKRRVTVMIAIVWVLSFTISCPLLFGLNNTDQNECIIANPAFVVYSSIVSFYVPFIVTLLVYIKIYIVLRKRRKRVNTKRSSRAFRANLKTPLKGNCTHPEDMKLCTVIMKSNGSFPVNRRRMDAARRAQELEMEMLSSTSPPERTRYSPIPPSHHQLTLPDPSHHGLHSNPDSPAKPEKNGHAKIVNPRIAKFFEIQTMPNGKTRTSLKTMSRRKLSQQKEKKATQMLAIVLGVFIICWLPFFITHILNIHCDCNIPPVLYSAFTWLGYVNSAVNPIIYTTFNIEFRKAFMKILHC
Summary of the method: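 Membranes from CHO cells (20-60 μg protein) in 20 mM HEPES, 10 mM MgSO4, pH 7.4. Nonspecific binding defined with excess haloperidol. 11 concentrations, each in duplicate. Incubated 1 h at room temperature, then filtered and counted. IC50 from a one-site competition fit, converted to Ki by Cheng-Prusoff.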

[3] = molecular target: D(3) dopamine receptor (Rattus norvegicus, UniProt P19020); assay: In vitro binding affinity against cloned mammalian Dopamine receptor D3 expressed in CHO cells by, using [3H]-spiperone as radioligand; format: cell-based; settings: read-out: Ki
Sequence of D(3) dopamine receptor (P19020 whole entry): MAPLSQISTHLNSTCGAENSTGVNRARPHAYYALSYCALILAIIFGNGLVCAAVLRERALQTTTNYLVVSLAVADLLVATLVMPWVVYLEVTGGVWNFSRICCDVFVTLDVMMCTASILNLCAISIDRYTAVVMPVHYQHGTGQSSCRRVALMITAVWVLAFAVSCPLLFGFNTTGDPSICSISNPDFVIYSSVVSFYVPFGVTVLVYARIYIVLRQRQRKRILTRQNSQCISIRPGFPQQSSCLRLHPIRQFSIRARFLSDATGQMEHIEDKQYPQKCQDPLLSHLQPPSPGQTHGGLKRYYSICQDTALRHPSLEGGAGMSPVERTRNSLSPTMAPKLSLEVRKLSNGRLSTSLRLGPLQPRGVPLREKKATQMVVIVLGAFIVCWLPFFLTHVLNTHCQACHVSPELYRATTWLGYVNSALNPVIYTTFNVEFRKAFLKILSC

[4] = tested on: Rattus norvegicus; assay: The compound was tested in vivo for biochemical effect against the changes in different brain area levels of DOPA in reserpinized rat hemispheres (mainly cortex)at dose 12.5 uM/kg; inactive; format: functional, organism-based
Summary of the method: (§1)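 Male Sprague-Dawley rats (200-300 g) pretreated with reserpine 5 mg/kg sc 18 h before. Injection volume 5 mL/kg, test solutions at neutral pH. DOPA and 5-HTP in limbic system, striatum and hemispheres measured by HPLC with electrochemical detection. Dose-response curves from four to six dose levels (n = 4) per brain area.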

[5] = tested on: Rattus norvegicus; assay: In vivo for biochemical effect against brain area levels of 5-HTP in reserpinized rat hemispheres (mainly cortex).; format: functional; summary of the method: as §1
[6] = tested on: Rattus norvegicus; assay: In vivo changes in different brain area levels of 5-HTP in reserpinized rat corpus striatum.; format: functional
Summary of the method: (§2)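 Male Sprague-Dawley rats (200-300 g) pretreated with reserpine 5 mg/kg sc 18 h before. Injection volume 5 mL/kg at neutral pH. Brain-region 5-HTP measured by HPLC with electrochemical detection. Dose-response curves used four to six doses, n = 4.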

[7] = molecular target: T2, 5-hydroxytryptamine receptor 1B (Homo sapiens, UniProt P28222); assay: The compound was tested in vitro for binding affinity against cloned mammalian 5-hydroxytryptamine 1D receptor beta expressed in CHO cells, by using [3H]5-HT as radioligand; format: cell-based; design: concentration or dose not given beside the values; settings: concentration not given here
T2 sequence (P28222 whole entry): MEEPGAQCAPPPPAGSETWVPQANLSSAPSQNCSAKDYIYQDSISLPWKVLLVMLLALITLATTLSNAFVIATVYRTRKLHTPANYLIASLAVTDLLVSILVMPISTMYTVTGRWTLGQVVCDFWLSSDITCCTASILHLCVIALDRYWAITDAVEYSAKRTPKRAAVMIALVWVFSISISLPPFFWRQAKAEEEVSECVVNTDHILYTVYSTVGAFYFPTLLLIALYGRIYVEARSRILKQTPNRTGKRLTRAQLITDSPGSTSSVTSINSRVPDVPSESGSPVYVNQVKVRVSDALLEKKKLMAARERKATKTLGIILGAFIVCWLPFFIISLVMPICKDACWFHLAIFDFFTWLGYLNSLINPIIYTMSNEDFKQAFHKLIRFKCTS
Summary of the method: (§3)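 Membranes from CHO cells stably expressing the cloned receptor, made by mechanical disruption in ice-cold Tris/EDTA/EGTA pH 7.4 and differential centrifugation. [3H]serotonin at 1.7 nM in 50 mM Tris, 5 mM MgCl2, 0.1% ascorbic acid, pH 7.4. 11 drug concentrations in duplicate, 1 h at room temperature protected from light, then filtration. Excess serotonin defines nonspecific binding. One-site IC50 fit, Ki by Cheng-Prusoff.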

[8] = tested on: Rattus norvegicus; assay: In vivo changes in different brain area levels of 5-HTP in reserpinized rat limbic system.; format: functional; summary of the method: as §2
[9] = tested on: Rattus norvegicus; assay: The compound was tested in vivo for biochemical effect against the changes in different brain area levels of DOPA in reserpinized rat corpus striatum; format: functional; summary of the method: as §1
[10] = tested on: Rattus norvegicus; assay: The compound was tested in vivo for biochemical effect against the changes in different brain area levels of DOPA in reserpinized rat limbic system; format: functional
Summary of the method: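 Rats (male Sprague-Dawley, 200-300 g) received reserpine 5 mg/kg sc 18 h before. Injections 5 mL/kg at neutral pH. DOPA accumulation measured by HPLC with electrochemical detection as an index of DA or NE synthesis rate. Four to six dose levels, n = 4. ED50 from a sigmoidal fit.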

[11] = molecular target: T1, D(2) dopamine receptor; assay: Binding affinity rat Dopamine receptor D2 expressed in CHO-K1 cells by [3H]U-86170 displacement.; format: cell-based
[12] = molecular target: T2, 5-hydroxytryptamine receptor 1B; assay: In vitro binding affinity against cloned mammalian 5-hydroxytryptamine 1D receptor beta expressed in CHO cells, by using [3H]5-HT as radioligand; format: cell-based; summary of the method: as §3
[13] = tested on: Rattus norvegicus; assay: The compound was tested in vivo for biochemical effect against the changes in different brain area levels of DOPA in reserpinized rat limbic system at dose 3.1 uM/kg; Inactive; format: functional, organism-based; summary of the method: as §1
[14] = tested on: Rattus norvegicus; assay: The compound was tested in vivo for biochemical effect against the changes in different brain area levels of DOPA in reserpinized rat corpus striatum at dose 3.1 uM/kg; Inactive; format: functional, organism-based; summary of the method: as §1
[15] = tested on: Rattus norvegicus; assay: The compound was tested in vivo for biochemical effect against the changes in different brain area levels of DOPA in reserpinized rat hemispheres (mainly cortex)at dose 3.1 uM/kg; Inactive; format: functional, organism-based; summary of the method: as §1
[16] = tested on: Rattus norvegicus; assay: The compound was tested in vivo for biochemical effect against the changes in different brain area levels of DOPA in reserpinized rat hemispheres (mainly cortex)at dose 12.5 uM/kg; Inactive; format: functional, organism-based
[17] = tested on: Rattus norvegicus; assay: The compound was tested in vivo for biochemical effect against the changes in different brain area levels of DOPA in reserpinized rat corpus striatum at dose 12.5 uM/kg; Partial effect; format: functional, organism-based; summary of the method: as §1
[18] = tested on: Rattus norvegicus; assay: The compound was tested in vivo for biochemical effect against the changes in different brain area levels of DOPA in reserpinized rat limbic system at dose 12.5 uM/kg; Partial effect; format: functional, organism-based
[19] = molecular target: D(3) dopamine receptor (Rattus norvegicus) (UniProt P19020); assay: The compound was tested in vitro for binding affinity against cloned mammalian Dopamine receptor D3 expressed in CHO cells by, using [3H]spiperone as radioligand; inactive at 10E-6 M; format: cell-based
Sequence of D(3) dopamine receptor (Rattus norvegicus) (P19020 whole entry): as the sequence (P19020 whole entry) above

[20] = tested on: Rattus norvegicus; assay: The compound was tested in vivo for biochemical effect against the changes in different brain area levels of DOPA in reserpinized rat hemispheres (mainly cortex) at dose of 3.1 micro/kg; Inactive; format: functional, organism-based; summary of the method: as §1
[21] = tested on: Rattus norvegicus; assay: The compound was tested in vivo for biochemical effect against the changes in different brain area levels of 5-HTP in reserpinized rat hemispheres (mainly cortex)at dose 3.1 uM/kg; Inactive; format: functional, organism-based
[22] = tested on: Rattus norvegicus; assay: The compound was tested in vivo for biochemical effect against the changes in different brain area levels of 5-HTP in reserpinized rat corpus striatum at dose 3.1 uM/kg; Inactive; format: functional, organism-based
[23] = tested on: Rattus norvegicus; assay: The compound was tested in vivo for biochemical effect against the changes in different brain area levels of 5-HTP in reserpinized rat limbic system at dose 3.1 uM/kg; Inactive; format: functional, organism-based

| Ki [2] | SMILES | Ki [1] | Ki [3] | Ki [11] | Ki [12] | also measured |
| --- | --- | --- | --- | --- | --- | --- |
|  | CCCN(CC1CC1)C1CCc2ccc3[nH]ccc3c2C1 (stereo unspecified) | 75 nM | 50 nM | 33 nM |  | ED50 [4]: inactive; ED50 [5]: 0.18 µmol/kg; ED50 [6]: 0.11 µmol/kg; inhibition [7]: < 45%; ED50 [8]: 0.11 µmol/kg; ED50 [9]: 1.4 µmol/kg; ED50 [10]: 1.18 µmol/kg |
|  | CCCN(CCCCN1C(=O)CC(C)(C)CC1=O)[C@@H]1CCc2ccc3[nH]ccc3c2C1 |  |  | 6.5 nM |  |  |
|  | CN(C)[C@@H]1CCc2ccc3[nH]ccc3c2C1 |  | 270 nM |  | 228 nM |  |
|  | CCCN(CCCOc1cccc(Cl)c1)C1CCc2ccc3[nH]ccc3c2C1 (stereo unspecified) | 13 nM | 20 nM | 15 nM | 243 nM |  |
|  | CCCN(CC1CC1)C1CCc2ccc3[nH]cc(C=O)c3c2C1 (stereo unspecified) | 24 nM | 164 nM |  | 196 nM | ED50 [5]: 0.34 µmol/kg; ED50 [13]: inactive; ED50 [6]: 0.33 µmol/kg; ED50 [14]: inactive; ED50 [15]: inactive; ED50 [8]: 0.23 µmol/kg |
| 25 nM | CCCN(CCc1cccs1)C1CCc2ccc3[nH]cc(C=O)c3c2C1 (stereo unspecified) | 2 nM | 48 nM |  | 46 nM | ED50 [5]: 0.11 µmol/kg; ED50 [16]: inactive; ED50 [6]: 0.044 µmol/kg; ED50 [8]: 0.082 µmol/kg; ED50 [17]: Weak activity; ED50 [18]: Weak activity |
|  | CCCN(CCC)C1CCc2ccc3[nH]ccc3c2C1 (stereo unspecified) | 39 nM |  |  |  |  |
| 136 nM | CCCN(CCCCN1C(=O)CC(C)(C)CC1=O)C1CCc2ccc3[nH]cc(C=O)c3c2C1 (stereo unspecified) | 9.8 nM | 450 nM |  | 115 nM |  |
|  | CCCN(CCCc1ccccc1OC)C1CCc2ccc3[nH]ccc3c2C1 (stereo unspecified) | 2.5 nM | 10 nM | 4.8 nM | 40 nM |  |
|  | c1cc2c3c(ccc2[nH]1)CCC(N1CCCCCC1)C3 (stereo unspecified) | 340 nM |  | 100 nM |  | inhibition [7]: < 45%; inhibition [19]: < 45% |
|  | CCCN(CCCCN1C(=O)CC(C)(C)CC1=O)C1CCc2ccc3[nH]ccc3c2C1 (stereo unspecified) | 26 nM | 29 nM | 15 nM | 224 nM |  |
|  | CCCN(CCC)[C@H]1CCc2ccc3[nH]ccc3c2C1 |  |  |  |  | ED50 [20]: inactive |
| 90 nM | CCCN(Cc1ccccc1)C1CCc2ccc3[nH]cc(C=O)c3c2C1 (stereo unspecified) | 33 nM | 115 nM |  | 992 nM | ED50 [13]: inactive; ED50 [21]: inactive; ED50 [14]: inactive; ED50 [15]: inactive; ED50 [22]: inactive; ED50 [23]: inactive |

| SMILES | Ki [2] | Ki [1] | Ki [3] | Ki [11] | Ki [12] | also measured |
| --- | --- | --- | --- | --- | --- | --- |
| CCCN(CC(C)C)[C@@H]1CCc2ccc3[nH]cc(C=O)c3c2C1 | 28 nM | 6.5 nM | 100 nM |  |  |  |
| CCCN(CCc1ccccc1)C1CCc2ccc3[nH]ccc3c2C1 (stereo unspecified) | 5.5 nM | 7.4 nM | 18 nM |  | 249 nM |  |
